Experimental data reported in ChEMBL document CHEMBL2151029, “Synthesis of N-(5-chloro-6-(quinolin-3-yloxy)pyridin-3-yl)benzenesulfonamide derivatives as non-TZD peroxisome proliferator-activated receptor γ (PPARγ) agonist” (Eur J Med Chem, 2012).

Legend:
[1] = target: T1, Peroxisome proliferator-activated receptor gamma (Mus musculus) (UniProt P37238); assay: Agonist activity at PPARgamma receptor in mouse 3T3-L1 cells assessed as adipogenesis at 20 ug/mL relative to insulin; format: functional, cell-based
T1 sequence (whole entry): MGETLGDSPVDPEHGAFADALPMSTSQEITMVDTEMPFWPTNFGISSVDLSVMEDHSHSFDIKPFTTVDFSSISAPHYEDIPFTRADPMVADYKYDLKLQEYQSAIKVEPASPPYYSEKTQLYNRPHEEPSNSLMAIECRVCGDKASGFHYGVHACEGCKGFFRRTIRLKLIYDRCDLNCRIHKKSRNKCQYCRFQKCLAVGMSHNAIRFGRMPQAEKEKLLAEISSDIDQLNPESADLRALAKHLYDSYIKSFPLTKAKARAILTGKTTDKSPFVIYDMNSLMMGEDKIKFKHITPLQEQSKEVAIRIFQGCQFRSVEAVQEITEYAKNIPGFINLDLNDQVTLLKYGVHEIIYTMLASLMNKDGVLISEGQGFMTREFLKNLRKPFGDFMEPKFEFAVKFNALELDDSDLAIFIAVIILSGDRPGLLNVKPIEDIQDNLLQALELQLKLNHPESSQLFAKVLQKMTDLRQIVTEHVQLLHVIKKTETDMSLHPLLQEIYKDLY
Summary of the method: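 3T3-L1 cells were treated with compound at 20 µg/ml in the presence of insulin and adipogenesis was measured. The response to a potent PPARγ full agonist at 1 µM was set as 100%. Emax (%) is the maximal adipogenic activity with test compound.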

[2] = target: T2, Peroxisome proliferator-activated receptor gamma (Homo sapiens) (UniProt P37231); assay: Agonist activity at human PPARgamma receptor expressed in HEK293 cells at 10 uM relative to PPARgamma full agonist at 1 uM
T2 sequence (whole entry): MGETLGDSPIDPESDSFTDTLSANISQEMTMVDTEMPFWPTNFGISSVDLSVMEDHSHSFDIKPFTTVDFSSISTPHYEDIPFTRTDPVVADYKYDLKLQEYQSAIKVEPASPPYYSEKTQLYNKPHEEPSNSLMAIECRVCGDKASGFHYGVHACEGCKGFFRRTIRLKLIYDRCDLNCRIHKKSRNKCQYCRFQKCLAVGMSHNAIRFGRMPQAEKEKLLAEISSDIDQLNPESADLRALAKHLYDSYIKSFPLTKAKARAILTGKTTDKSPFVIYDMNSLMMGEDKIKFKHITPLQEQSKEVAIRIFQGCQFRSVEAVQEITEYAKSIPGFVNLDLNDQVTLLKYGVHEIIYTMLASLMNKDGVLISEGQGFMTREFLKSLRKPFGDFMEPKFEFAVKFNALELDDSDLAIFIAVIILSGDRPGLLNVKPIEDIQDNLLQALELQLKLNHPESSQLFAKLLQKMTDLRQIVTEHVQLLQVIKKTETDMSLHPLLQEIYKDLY

[3] = Drug excretion in db/db mouse assessed as elimination rate constant at 100 mg/kg, po; format: ADME, organism-based; design: dose 100 mg/kg, route oral; details: in vivo
Summary of the method: (§1)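 Female db/db mice received a single 100 mg/kg oral dose as a suspension in 0.5% CMC and Tween 80 (10 mL/kg), n = 4 per time point. Blood was drawn at 0.08 to 8.0 h and plasma was kept at -80 °C. Compound levels were measured by HPLC. Parameters came from non-compartmental analysis: Cmax and Tmax read directly, λz from terminal log-linear regression, T1/2 = 0.693/λz.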

[4] = AUC (0 to 8 hrs) in db/db mouse at 100 mg/kg, po; format: ADME, organism-based; design: time < 8 hr, dose 100 mg/kg, route oral; details: plasma; summary of the method: as §1
[5] = Terminal elimination half life in db/db mouse at 100 mg/kg, po; format: ADME, organism-based; design: dose 100 mg/kg, route oral; details: in vivo, read-out: beta t1/2 (converted); summary of the method: as §1
[6] = Tmax in db/db mouse at 100 mg/kg, po; format: ADME, organism-based; design: dose 100 mg/kg, route oral; details: in vivo; summary of the method: as §1
[7] = Cmax in db/db mouse at 100 mg/kg, po; format: ADME, organism-based; design: dose 100 mg/kg, route oral; details: in vivo; summary of the method: as §1
Mus musculus [8] = assay: Volume of distribution in db/db mouse at 100 mg/kg, po; format: ADME, organism-based; design: dose 100 mg/kg, route oral; details: in vivo; summary of the method: as §1
[9] = Clearance in db/db mouse at 100 mg/kg, po; format: ADME, organism-based; design: dose 100 mg/kg, route oral; details: in vivo; summary of the method: as §1
Mus musculus [10] = assay: Antihyperglycemic activity in db/db mouse assessed as plasma glucose reduction at 5 mg/kg administered BID for 10 days relative to control; format: functional; design: scale not given: the % may be the effect or the level left
Summary of the method: (§2)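 Male db/db mice, 5 to 7 weeks old and bred in-house, were fed a chow diet and dosed b.i.d. for 10 days. Plasma glucose and body weight gain were assessed at the end of the study.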

Mus musculus [11] = assay: Antihyperglycemic activity in db/db mouse assessed as plasma glucose reduction at 50 mg/kg administered BID for 10 days relative to control; format: functional; design: scale not given: the % may be the effect or the level left; summary of the method: as §2
Mus musculus [12] = assay: Toxicity in db/db mouse assessed as body weight gain at 50 mg/kg administered BID relative to control; format: organism-based; design: dose 50 mg/kg; details: in vivo; summary of the method: as §2

Emax [1] [%]	Emax [2] [%]	SMILES	also measured
57	86	O=S(=O)(Nc1cnc(Oc2cnc3ccccc3c2)c(Cl)c1)c1ccc(C(F)(F)F)cc1Cl	
67	31	Cc1ccc(S(=O)(=O)Nc2cnc(Oc3cnc4ccccc4c3)c(Cl)c2)c(C)c1	
80	62	O=S(=O)(Nc1cnc(Oc2cnc3ccccc3c2)c(Cl)c1)c1cccc(F)c1	
35	56	O=S(=O)(Nc1cnc(Oc2cnc3ccccc3c2)c(Cl)c1)c1ccc(Cl)c(Cl)c1	
95	86	O=S(=O)(Nc1cnc(Oc2cnc3ccccc3c2)c(Cl)c1)c1ccc(F)c(F)c1	k el [3]: 0.000108 s⁻¹; AUC(0-t) at 8 h [4]: 25400 ng·h/mL; half-life [5]: 1.76 h; Tmax [6]: 0.5 h; Cmax [7]: 8330 ng/mL; Vd (Mus musculus [8]): 4.78 L/kg; CL/F [9]: 31.2 mL/min/kg
		CN(CCOc1ccc(CC2SC(=O)NC2=O)cc1)c1ccccn1 (stereo not given) [ROSIGLITAZONE]	Activity (Mus musculus [10]): 52%
90	36	Cc1cccc(S(=O)(=O)Nc2cnc(Oc3cnc4ccccc4c3)c(Cl)c2)c1	
73	83	Cc1cc(F)ccc1S(=O)(=O)Nc1cnc(Oc2cnc3ccccc3c2)c(Cl)c1	
51	39	O=S(=O)(Nc1cnc(Oc2cnc3ccccc3c2)c(Cl)c1)c1ccc(F)cc1Cl	
75	50	O=S(=O)(Nc1cnc(Oc2cnc3ccccc3c2)c(Cl)c1)c1cccc(C(F)(F)F)c1	
56	32	O=S(=O)(Nc1cnc(Oc2cnc3ccccc3c2)c(Cl)c1)c1ccc(F)cc1F	
54	71	COc1ccc(OC)c(S(=O)(=O)Nc2cnc(Oc3cnc4ccccc4c3)c(Cl)c2)c1	
60	93	COc1ccc(S(=O)(=O)Nc2cnc(Oc3cnc4ccccc4c3)c(Cl)c2)cc1OC	k el [3]: 6.39e-05 s⁻¹; AUC(0-t) at 8 h [4]: 146000 ng·h/mL; Activity (Mus musculus [11]): 40%; half-life [5]: 2.99 h; Tmax [6]: 0.25 h; Cmax [7]: 33900 ng/mL; Vd (Mus musculus [8]): 1.23 L/kg; Activity (Mus musculus [12]): 9%; CL/F [9]: 4.67 mL/min/kg
56	28	O=S(=O)(Nc1cnc(Oc2cnc3ccccc3c2)c(Cl)c1)c1ccc(F)c(Cl)c1	
95	43	Cc1ccccc1S(=O)(=O)Nc1cnc(Oc2cnc3ccccc3c2)c(Cl)c1	
